This is an account of results in ChEMBL document CHEMBL1151981, “Bioactive pyridine-N-oxide disulfides from Allium stipitatum” (J Nat Prod, 2009).

In brackets after ≈: the same amount, converted by molar mass. Activity calls are given as the source filed them.

Experiment [1] relates to Mycolicibacterium smegmatis. The experiment is described as follows: Antibacterial activity against Mycobacterium smegmatis after 72 hrs. The format is functional. Put shortly: (§1)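 Fast-growing mycobacteria obtained from NCTC; cultures grown on Columbia blood agar with 7% defibrinated horse blood at 37 °C for 72 h before MIC determination. Ethambutol and isoniazid served as positive controls.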

In experiment [2] the test system is Staphylococcus aureus. The experiment is described as follows: Antibacterial activity against tetracycline-effluxing Staphylococcus aureus XU212 after 72 hrs. Particulars: XU212, 72 h. The format is functional. The essentials:
(§2)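 S. aureus strains tested in a MIC assay; norfloxacin and oxacillin used as positive controls.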

Experiment [3] deals with Mycolicibacterium fortuitum. The experiment is described as follows: Antibacterial activity against Mycobacterium fortuitum after 72 hrs. Type of experiment: functional. Put shortly: as §1
Experiment [4] relates to Staphylococcus aureus. The experiment is described as follows: Antibacterial activity against Staphylococcus aureus EMRSA15 after 72 hrs. To be noted: EMRSA15, 72 h. The format is functional. The essentials:
as §2

Experiment [5] relates to Mycolicibacterium phlei. The experiment is described as follows: Antibacterial activity against Mycobacterium phlei after 72 hrs. The format is functional. The essentials:
as §1

Experiment [6] deals with Staphylococcus aureus. The experiment is described as follows: Antibacterial activity against Staphylococcus aureus SA1199B overexpressing NorA efflux pump after 72 hrs. The format is functional.
In experiment [7] the test system is Mycobacterium tuberculosis. The experiment is described as follows: Upregulation of Rv1335 RNA expression in Mycobacterium tuberculosis H37Rv ATCC 27294 at 2 to 10 ug/ml after 6 hrs by microarray analysis. The format is functional, organism-based. The essentials:
(§3)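 H37Rv grown in 7H9 with 0.2% glycerol, 0.5% BSA fraction V, 0.05% Tween 80, 0.08% NaCl and 0.2% glucose to OD650 0.3. Treated with 2, 5 or 10 µg/mL compound, or matching DMSO, for 6 h. RNA isolated, labelled cDNA hybridised to microarrays. Predictive genes found by class prediction analysis.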

Experiment [8] has as its system Mycobacterium tuberculosis. The experiment is described as follows: Upregulation of hsp RNA expression in Mycobacterium tuberculosis H37Rv ATCC 27294 at 2 to 10 ug/ml after 6 hrs by microarray analysis. The format is functional, organism-based. The essentials: as §3
Experiment [9] concerns Mycobacterium tuberculosis. The experiment is described as follows: Upregulation of clpB RNA expression in Mycobacterium tuberculosis H37Rv ATCC 27294 at 2 to 10 ug/ml after 6 hrs by microarray analysis. The format is functional, organism-based. The essentials: as §3
For experiment [10], the system named is Mycobacterium tuberculosis. The experiment is described as follows: Upregulation of Rv1334 RNA expression in Mycobacterium tuberculosis H37Rv ATCC 27294 at 2 to 10 ug/ml after 6 hrs by microarray analysis. The format is functional, organism-based. Put shortly:
as §3

Experiment [11] deals with Mycobacterium tuberculosis. The experiment is described as follows: Upregulation of sigH RNA expression in Mycobacterium tuberculosis H37Rv ATCC 27294 at 2 to 10 ug/ml after 6 hrs by microarray analysis. The format is functional, organism-based. The essentials:
as §3

Experiment [12] concerns Mycobacterium tuberculosis. The experiment is described as follows: Effect on trxC RNA expression in Mycobacterium tuberculosis H37Rv ATCC 27294 at 2 to 10 ug/ml after 6 hrs by microarray analysis. The format is functional, organism-based. Put shortly:
as §3

For experiment [13], the system named is Mycobacterium tuberculosis. The experiment is described as follows: Effect on trxB2 RNA expression in Mycobacterium tuberculosis H37Rv ATCC 27294 at 2 to 10 ug/ml after 6 hrs by microarray analysis. Type of experiment: functional, organism-based. The essentials:
as §3

Experiment [14] relates to Mycobacterium tuberculosis. The experiment is described as follows: Upregulation of Rv3054c RNA expression in Mycobacterium tuberculosis H37Rv ATCC 27294 at 2 to 10 ug/ml after 6 hrs by microarray analysis. Type of experiment: functional, organism-based. The essentials: as §3
The subject of experiment [15] is Mycobacterium tuberculosis. The experiment is described as follows: Upregulation of dnaJ RNA expression in Mycobacterium tuberculosis H37Rv ATCC 27294 at 2 to 10 ug/ml after 6 hrs by microarray analysis. Type of experiment: functional, organism-based. The essentials:
as §3

Experiment [16] deals with Mycobacterium tuberculosis. The experiment is described as follows: Upregulation of dnaK RNA expression in Mycobacterium tuberculosis H37Rv ATCC 27294 at 2 to 10 ug/ml after 6 hrs by microarray analysis. Type of experiment: functional, organism-based. The essentials: as §3
Experiment [17] relates to Mycobacterium tuberculosis. The experiment is described as follows: Upregulation of Rv0331 RNA expression in Mycobacterium tuberculosis H37Rv ATCC 27294 at 2 to 10 ug/ml after 6 hrs by microarray analysis. Type of experiment: functional, organism-based. Put shortly: as §3
Experiment [18] relates to Mycobacterium tuberculosis. The experiment is described as follows: Upregulation of Rv3463 RNA expression in Mycobacterium tuberculosis H37Rv ATCC 27294 at 2 to 10 ug/ml after 6 hrs by microarray analysis. Type of experiment: functional, organism-based. The essentials:
as §3

Experiment [19] deals with Mycobacterium tuberculosis. The experiment is described as follows: Antibacterial activity against Mycobacterium tuberculosis infected in GKO C57BL/6 mouse assessed as bacterial number in spleen at 25 mg/kg/day administered 14 days postinfection via oral gavage for nine consecutive days measured on day 24 postinfection. The format is functional. The essentials: (§4)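 Female GKO C57BL/6 mice, 8–10 weeks old, infected by low-dose aerosol with M. tuberculosis Erdman (50–100 CFU uptake confirmed day 1). Daily oral gavage in 0.5% methyl cellulose from day 14 for nine consecutive days; isoniazid given at 25 mg/kg/day. Five mice per group, with untreated and pretreatment controls. Lung and spleen CFU log-transformed; one-way ANOVA with Tukey test.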

In experiment [20] the test system is Mycobacterium tuberculosis. The experiment is described as follows: Antibacterial activity against Mycobacterium tuberculosis infected in GKO C57BL/6 mouse assessed as bacterial number in lung at 25 mg/kg/day administered 14 days postinfection via oral gavage for nine consecutive days measured on day 24 postinfection. The format is functional. Put shortly: as §4

Experiment [21] relates to MCF7. The experiment is described as follows: Cytotoxicity against human MCF7 cells after 96 hrs by sulforhodamine B assay. Type of experiment: functional, cell-based. Particulars: MCF7, 96 h. The essentials: (§5)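 SRB assay. Cells seeded at 4000/well in DMEM and allowed to attach overnight at 37 °C, 5% CO2. Exposed in quadruplicate to freshly made compound, 0.1–25 µM, for 96 h. Fixed with ice-cold 10% TCA for 30 min, stained with 0.4% SRB in 1% acetic acid for 15 min. Absorbance read at 540 nm as % of untreated control; IC50 derived from means.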
A general note: In SRB staining, fixed cells bind dye roughly in proportion to their protein.

For experiment [22], the system named is Mycolicibacterium smegmatis. The experiment is described as follows: Antibacterial activity against Mycobacterium smegmatis mc2 2700 after 72 hrs. The format is functional. Particulars: mc2 2700, 72 h.
Experiment [23] can be described thus: Cytotoxicity against human WI38 cells after 96 hrs by sulforhodamine B assay. The format is cell-based. To be noted: WI-38, 96 h. Put shortly: as §5
Experiment [24] deals with A549. The experiment is described as follows: Cytotoxicity against human A549 cells after 96 hrs by sulforhodamine B assay. The format is functional, cell-based. Particulars: A549, 96 h. The essentials:
as §5

The subject of experiment [25] is Mycobacterium tuberculosis. The experiment is described as follows: Antibacterial activity against Mycobacterium tuberculosis H37Rv ATCC 27294 assessed as decrease in viable bacterial counts at 0.01 to 5 ug/ml after 14 days by spot-culture growth inhibition assay. Type of experiment: functional, organism-based. Put shortly: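 Mid-exponential cultures (BCG rotated in 7H9/ADC/Tween 80; H37Rv standing in 7H9/OADC/Tween 80) diluted to 10³ cells/mL. 5 µL spotted onto 7H10 agar with 10% OADC containing compound at 0.01, 0.1, 0.5, 1 and 5 µg/mL. Incubated at 37 °C for 14 days. MIC taken as lowest concentration with no growth; no-compound well as growth control.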

By MIC is commonly meant the smallest concentration in the dilution series that meets the test's criterion for growth inhibition. Low readings indicate a more susceptible organism, high ones a less susceptible organism. The term IC50 denotes the concentration at which inhibition is half-maximal.

Consider `CSSc1ncccn1`, for which the minimum inhibitory concentration (MIC) in experiment [1] is 8 µg/mL (≈ 50.6 µM); in experiment [2], 4 µg/mL (≈ 25.3 µM); in [3], 8 µg/mL (≈ 50.6 µM); in experiment [4] it was 2 µg/mL (≈ 12.6 µM); in experiment [5], 16 µg/mL (≈ 101 µM); in experiment [6], 2 µg/mL (≈ 12.6 µM).

As for `Cc1onc(-c2ccccc2)c1C(=O)N[C@@H]1C(=O)N2[C@@H]1SC(C)(C)[C@@H]2C(=O)O` [OXACILLIN], the MIC in experiment [2] amounted to 128 µg/mL (≈ 319 µM); in experiment [4], 32 µg/mL (≈ 79.7 µM); in [6] it was 0.25 µg/mL (≈ 0.623 µM).

Turning to `CSSc1cccs1`, the MIC was 64 µg/mL (≈ 394 µM) in [1]; above 128 µg/mL in experiment [2]; above 128 µg/mL in experiment [3]; above 128 µg/mL in experiment [4]; above 128 µg/mL in experiment [5]; 128 µg/mL (≈ 789 µM) in [6].

Consider `Oc1cccc2cccnc12`, for which the outcome in [7], in experiment [8], in [9], in experiment [10], in experiment [11] and in experiment [12] was Active. For the same molecule, the result in experiment [13], in experiment [14], in experiment [15], in experiment [16], in experiment [17] and in [18] was Active.

Turning to `NNC(=O)c1ccncc1` [ISONIAZID], the MIC in experiment [1] came out at 0.25 µg/mL (≈ 1.82 µM); in experiment [3], 0.25 µg/mL (≈ 1.82 µM); in experiment [5], 128 µg/mL (≈ 933 µM). Besides, the log10cfu in [19] worked out at 2.16; in [20] it was 5.33.

Take `CC[C@@H](CO)NCCN[C@@H](CC)CO` [ETHAMBUTOL]: the figures for the MIC in [1], in experiment [3] and in experiment [5] were 32 µg/mL (≈ 157 µM), 2 µg/mL (≈ 9.79 µM) and 2 µg/mL (≈ 9.79 µM), respectively.

As to `CSSc1ccccn1`, the minimal inhibitory concentration (MIC) worked out at 8 µg/mL (≈ 50.9 µM) in [1]; 4 µg/mL (≈ 25.4 µM) in experiment [2]; 8 µg/mL (≈ 50.9 µM) in experiment [3]; 2 µg/mL (≈ 12.7 µM) in [4]; 16 µg/mL (≈ 102 µM) in [5]; 2 µg/mL (≈ 12.7 µM) in experiment [6].

Take `CSCSSc1cccc[n+]1[O-]`: the minimum inhibitory concentration (MIC) amounted to 4 µg/mL (≈ 18.2 µM) in experiment [1]; 1 µg/mL (≈ 4.56 µM) in experiment [2]; 8 µg/mL (≈ 36.5 µM) in experiment [3]; 0.5 µg/mL (≈ 2.28 µM) in experiment [4]; 2 µg/mL (≈ 9.12 µM) in [5]; 4 µg/mL (≈ 18.2 µM) in experiment [22]. Besides, the MIC in [6] was 1 µg/mL (≈ 4.56 µM). The 50% inhibitory concentration (IC50) in experiment [21] came to 0.39 µM; in experiment [23], 0.89 µM; in experiment [24] it was 0.78 µM. Also, in [25], the outcome was Active.

In the case of `CSSc1ccc2ccccc2n1`, the MIC was determined as 8 µg/mL (≈ 38.6 µM) in experiment [1]; 4 µg/mL (≈ 19.3 µM) in [2]; 4 µg/mL (≈ 19.3 µM) in experiment [3]; 4 µg/mL (≈ 19.3 µM) in experiment [4]; 8 µg/mL (≈ 38.6 µM) in [5]; 4 µg/mL (≈ 19.3 µM) in experiment [6].

Take `CSSc1ccccc1`: the minimum inhibitory concentration (MIC) in experiment [1] was 64 µg/mL (≈ 410 µM); in experiment [2], above 128 µg/mL; in experiment [3] it was above 128 µg/mL; in experiment [4], above 128 µg/mL; in experiment [5] it was above 128 µg/mL; in experiment [6] it was 128 µg/mL (≈ 819 µM).

For the molecule `[O-][n+]1ccccc1SSc1cccc[n+]1[O-]` [DIPYRITHIONE], the minimum inhibitory concentration (MIC) in experiment [1] came out at 16 µg/mL (≈ 63.4 µM); in experiment [2] it was 1 µg/mL (≈ 3.96 µM); in experiment [3], 16 µg/mL (≈ 63.4 µM); in experiment [4] it was 0.5 µg/mL (≈ 1.98 µM); in [5], 16 µg/mL (≈ 63.4 µM); in experiment [6], 1 µg/mL (≈ 3.96 µM).

For the molecule `CC1=CC(=O)c2ccccc2C1=O`, the result in experiment [7], in [8], in experiment [9], in [10], in experiment [11] and in experiment [12] was Active. For the same molecule, the outcome in [13], in experiment [14], in experiment [15], in experiment [16], in [17] and in [18] was Active.

On to `CCn1cc(C(=O)O)c(=O)c2cc(F)c(N3CCNCC3)cc21` [NORFLOXACIN], for which the minimum inhibitory concentration (MIC) in experiment [2] turned out to be 16 µg/mL (≈ 50.1 µM); in experiment [4], 0.5 µg/mL (≈ 1.57 µM); in [6], 32 µg/mL (≈ 100 µM).
